Measured values reported in ChEMBL document CHEMBL1275251, “Mutant selection window and characterization of allelic diversity for ciprofloxacin-resistant mutants of Rhodococcus equi” (Antimicrob Agents Chemother, 2010).
≈ marks a conversion by molar mass, not a printed value. Calls of active or inactive are those of the source. No cut-off for these calls is given here.

How the values were obtained:
Prescottella equi [1] = test: Antibacterial activity against Rhodococcus equi W5234 harboring GyrA Ser83Ile mutation selected on 16 ug/ml of compound treated culture by broth microdilution method; type: functional, organism-based
How it was run: (§1)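 Mutants were selected by plating at least 1 × 10^10 cells, grown 48 h at 35°C in brain heart infusion broth, on ciprofloxacin-containing Columbia blood agar base for 4 days at 35°C. Each was confirmed by two passages at the selecting concentration and one drug-free passage. MIC was then read by broth microdilution in cation-supplemented Mueller-Hinton broth per CLSI M24-A. Each experiment was done twice.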

Prescottella equi [2] = test: Antibacterial activity against Rhodococcus equi ATCC 6939T harboring GyrA Ser83Arg mutation selected on 2 ug/ml of compound treated culture by broth microdilution method; type: functional, organism-based; how it was run: as §1
Prescottella equi [3] = test: Antibacterial activity against Rhodococcus equi W5234 harboring GyrA Asp87Asn mutation selected on 6 ug/ml of compound treated culture by broth microdilution method; type: functional, organism-based; how it was run: as §1
Prescottella equi [4] = test: Antibacterial activity against Rhodococcus equi ATCC 6939T harboring GyrA Ser83Arg mutation selected on 12 ug/ml of compound treated culture by broth microdilution method; type: functional; conditions: Rhodococcus (subgen. Prescottella) equi; how it was run: as §1
Prescottella equi [5] = test: Antibacterial activity against Rhodococcus equi W5234 isolated from HIV-positive patient; type: functional; conditions: Rhodococcus (subgen. Prescottella) equi
How it was run: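 Cells grown 48 h at 35°C with shaking in brain heart infusion broth, then resuspended. MIC by broth microdilution in cation-supplemented Mueller-Hinton broth per CLSI M24-A. For MIC99 and MPC, ≥1 × 10^10 cells were plated on Columbia blood agar base containing a range of ciprofloxacin concentrations and incubated 4 days at 35°C. Resistant-colony fraction relative to CFU on drug-free plates was plotted against concentration. Run twice.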

Prescottella equi [6] = test: Antibacterial activity against Rhodococcus equi W5234 harboring GyrA Asp87Asn mutation selected on 8 ug/ml of compound treated culture by broth microdilution method; type: functional, organism-based; how it was run: as §1
Prescottella equi [7] = test: Antibacterial activity against Rhodococcus equi ATCC 6939T harboring GyrA Ser83Ile mutation selected on 4 ug/ml of compound treated culture by broth microdilution method; type: functional, organism-based; how it was run: as §1
Prescottella equi [8] = test: Antibacterial activity against Rhodococcus equi W5234 harboring GyrA Asp87Gly mutation selected on 4 ug/ml of compound treated culture by broth microdilution method; type: functional, organism-based; how it was run: as §1
Prescottella equi [9] = test: Antibacterial activity against Rhodococcus equi ATCC 6939T harboring GyrA Asp87Asn mutation selected on 6 ug/ml of compound treated culture by broth microdilution method; type: functional; conditions: Rhodococcus (subgen. Prescottella) equi; how it was run: as §1
Prescottella equi [10] = test: Antibacterial activity against Rhodococcus equi W5234 harboring GyrA Ser83Ile mutation selected on 12 ug/ml of compound treated culture by broth microdilution method; type: functional; conditions: Rhodococcus (subgen. Prescottella) equi; how it was run: as §1
Prescottella equi [11] = test: Antibacterial activity against Rhodococcus equi ATCC 6939T harboring GyrA Ser83Arg mutation selected on 4 ug/ml of compound treated culture by broth microdilution method; type: functional, organism-based; how it was run: as §1
Prescottella equi [12] = test: Antibacterial activity against Rhodococcus equi ATCC 6939T selected on 8 ug/ml of compound treated culture by broth microdilution method; type: functional, organism-based; how it was run: as §1
Prescottella equi [13] = test: Antibacterial activity against Rhodococcus equi W5234 harboring GyrA Ser83Arg mutation selected on 8 ug/ml of compound treated culture by broth microdilution method; type: functional; conditions: Rhodococcus (subgen. Prescottella) equi; how it was run: as §1
Prescottella equi [14] = test: Antibacterial activity against Rhodococcus equi W5234 selected on 2 ug/ml of compound treated culture by broth microdilution method; type: functional; conditions: Rhodococcus (subgen. Prescottella) equi; how it was run: as §1
Prescottella equi [15] = test: Antibacterial activity against Rhodococcus equi W5234 harboring GyrA Ser83Arg mutation selected on 12 ug/ml of compound treated culture by broth microdilution method; type: functional; conditions: Rhodococcus (subgen. Prescottella) equi; how it was run: as §1
Prescottella equi [16] = test: Antibacterial activity against Rhodococcus equi ATCC 6939T selected on 2 ug/ml of compound treated culture by broth microdilution method; type: functional; conditions: Rhodococcus (subgen. Prescottella) equi; how it was run: as §1
Prescottella equi [17] = test: Antibacterial activity against Rhodococcus equi W5234 selected on 8 ug/ml of compound treated culture by broth microdilution method; type: functional; conditions: Rhodococcus (subgen. Prescottella) equi; how it was run: as §1
Prescottella equi [18] = test: Antibacterial activity against Rhodococcus equi ATCC 6939T harboring GyrA Gly81Cys mutation selected on 4 ug/ml of compound treated culture by broth microdilution method; type: functional; conditions: Rhodococcus (subgen. Prescottella) equi; how it was run: as §1
Prescottella equi [19] = test: Antibacterial activity against Rhodococcus equi ATCC 6939T harboring GyrA Asp87Gly mutation selected on 8 ug/ml of compound treated culture by broth microdilution method; type: functional; conditions: Rhodococcus (subgen. Prescottella) equi; how it was run: as §1
Prescottella equi [20] = test: Antibacterial activity against Rhodococcus equi W5234 harboring GyrA Ser83Ile mutation selected on 4 ug/ml of compound treated culture by broth microdilution method; type: functional; conditions: Rhodococcus (subgen. Prescottella) equi; how it was run: as §1
Prescottella equi [21] = test: Antibacterial activity against Rhodococcus equi W5234 harboring GyrA Ser83Arg mutation selected on 6 ug/ml of compound treated culture by broth microdilution method; type: functional; conditions: Rhodococcus (subgen. Prescottella) equi; how it was run: as §1
Prescottella equi [22] = test: Antibacterial activity against Rhodococcus equi ATCC 6939T harboring GyrA Asp87Tyr mutation selected on 4 ug/ml of compound treated culture by broth microdilution method; type: functional, organism-based; how it was run: as §1
Prescottella equi [23] = test: Antibacterial activity against Rhodococcus equi ATCC 6939T harboring GyrA Asp87Gly mutation selected on 4 ug/ml of compound treated culture by broth microdilution method; type: functional; conditions: Rhodococcus (subgen. Prescottella) equi; how it was run: as §1
Prescottella equi [24] = test: Antibacterial activity against Rhodococcus equi W5234 harboring GyrA Asp87Gly mutation selected on 6 ug/ml of compound treated culture by broth microdilution method; type: functional; conditions: Rhodococcus (subgen. Prescottella) equi; how it was run: as §1
Prescottella equi [25] = test: Antibacterial activity against Rhodococcus equi ATCC 6939T harboring GyrA Ser83Arg mutation selected on 8 ug/ml of compound treated culture by broth microdilution method; type: functional; conditions: Rhodococcus (subgen. Prescottella) equi; how it was run: as §1

O=C(O)c1cn(C2CC2)c2cc(N3CCNCC3)c(F)cc2c1=O [CIPROFLOXACIN]
MIC (Prescottella equi [1]): inactive
MIC (Prescottella equi [2]): inactive
MIC (Prescottella equi [3]): inactive
MIC (Prescottella equi [4]): 128 µg/mL (≈ 386 µM)
MIC (Prescottella equi [5]): 0.5 µg/mL (≈ 1.51 µM)
MIC (Prescottella equi [6]): inactive
MIC (Prescottella equi [7]): inactive
MIC (Prescottella equi [8]): inactive
MIC (Prescottella equi [9]): 16 µg/mL (≈ 48.3 µM)
MIC (Prescottella equi [10]): 64 µg/mL (≈ 193 µM)
MIC (Prescottella equi [11]): inactive
MIC (Prescottella equi [12]): inactive
MIC (Prescottella equi [13]): 32 µg/mL (≈ 96.6 µM)
MIC (Prescottella equi [14]): 2 µg/mL (≈ 6.04 µM)
MIC (Prescottella equi [15]): 64 µg/mL (≈ 193 µM)
MIC (Prescottella equi [16]): 2 µg/mL (≈ 6.04 µM)
MIC (Prescottella equi [17]): 16 µg/mL (≈ 48.3 µM)
MIC (Prescottella equi [18]): 8 µg/mL (≈ 24.1 µM)
MIC (Prescottella equi [19]): 16 µg/mL (≈ 48.3 µM)
MIC (Prescottella equi [20]): 32 µg/mL (≈ 96.6 µM)
MIC (Prescottella equi [21]): 32 µg/mL (≈ 96.6 µM)
MIC (Prescottella equi [22]): inactive
MIC (Prescottella equi [23]): 8 µg/mL (≈ 24.1 µM)
MIC (Prescottella equi [24]): 16 µg/mL (≈ 48.3 µM)
MIC (Prescottella equi [25]): 64 µg/mL (≈ 193 µM)
